Source: ChEMBL document CHEMBL3259615, “Combination of triple bond and adamantane ring on the vitamin D side chain produced partial agonists for vitamin D receptor” (J Med Chem, 2014)
Active and inactive are the calls of the source. No cut-off for these calls is given here.

Columns and labels:
Vitamin D3 receptor [1] = biological target: T1, Vitamin D3 receptor (Homo sapiens, UniProt P11473); test: Activation of human VDR expressed in HEK293 cells cotransfected CMX-GAL4-SRC1 and 4-tk-LUC assessed as SRC1 interaction with AF2 surface of VDR by mammalian two-hybrid assay; format: cell-based
T1 sequence (P11473 whole entry): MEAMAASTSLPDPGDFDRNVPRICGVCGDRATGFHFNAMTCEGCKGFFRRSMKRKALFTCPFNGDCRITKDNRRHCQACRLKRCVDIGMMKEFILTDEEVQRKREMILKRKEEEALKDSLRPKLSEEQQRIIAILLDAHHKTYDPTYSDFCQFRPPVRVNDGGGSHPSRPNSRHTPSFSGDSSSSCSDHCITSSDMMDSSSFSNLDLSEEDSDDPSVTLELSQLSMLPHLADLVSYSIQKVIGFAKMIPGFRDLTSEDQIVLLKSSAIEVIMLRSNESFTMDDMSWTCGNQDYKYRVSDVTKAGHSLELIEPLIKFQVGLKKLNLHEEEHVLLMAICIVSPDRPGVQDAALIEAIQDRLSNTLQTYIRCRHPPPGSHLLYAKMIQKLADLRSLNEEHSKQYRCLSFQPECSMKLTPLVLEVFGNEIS
Method in brief: (§1)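 HEK293 cells in DMEM with 5% FBS, per well: 50 ng TK-MH100(UAS)×4-LUC reporter, 10 ng pCMX-β-galactosidase, 15 ng pCMX-VP16-VDR, and 15 ng of a GAL4 fusion. The fusion was RXRα for heterodimerisation, SRC-1 for coactivator binding, N-CoR, or SMRT (NCoR2). Cells were treated across a concentration range. Luciferase was normalised to β-galactosidase.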

U-937 [2] = test: Induction of cyp24A1 mRNA expression in human U937 cells at 100 nM after 24 hrs by real-time PCR relative to 1-alpha,25-dihydroxyvitamin D3; format: functional
Method in brief: (§2)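 Cells seeded at 1 × 10⁴ per well and treated 24 h later with ethanol vehicle or 100 nM ligand for 24 h. Total RNA taken by a chloroform method, reverse-transcribed, and target mRNA quantified by SYBR Green real-time PCR, normalized to ACTIN mRNA. Culture media: HEK293 in DMEM 5% FBS; SW480 and HaCaT in DMEM 10% FBS; MG63 in MEM 10% FBS; THP-1 and U937 in RPMI1640 10% FBS; all at 37 °C, 5% CO₂.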

U-937 [3] = test: Induction of cathelicidine antimicrobial peptide mRNA expression in human U937 cells at 100 nM after 24 hrs by real-time PCR relative to 1-alpha,25-dihydroxyvitamin D3; format: functional; method in brief: as §2
SW480 [4] = test: Induction of TRPV6 mRNA expression in human SW480 cells at 100 nM after 24 hrs by real-time PCR relative to 1-alpha,25-dihydroxyvitamin D3; format: functional; method in brief: as §2
Vitamin D3 receptor [5] = biological target: T1, Vitamin D3 receptor; test: Activation of human VDR expressed in HEK293 cells cotransfected CMX-GAL4-RXRalpha and 4-tk-LUC assessed as heterodimerization with RXRalpha by mammalian two-hybrid assay; format: cell-based; method in brief: as §1
HaCaT [6] = test: Induction of cyp24A1 mRNA expression in human HaCaT cells at 100 nM after 24 hrs by real-time PCR relative to 1-alpha,25-dihydroxyvitamin D3; format: functional; method in brief: as §2
THP-1 [7] = test: Induction of cyp24A1 mRNA expression in human THP1 cells at 100 nM after 24 hrs by real-time PCR relative to 1-alpha,25-dihydroxyvitamin D3; format: functional; method in brief: as §2
Vitamin D3 receptor [8] = biological target: T1, Vitamin D3 receptor; test: Activation of human VDR expressed in HEK293 cells cotransfected CMX-GAL4-NCoR2 and 4-tk-LUC assessed as inhibition of NCoR2 binding to VDR by mammalian two-hybrid assay; format: cell-based; method in brief: as §1
HaCaT [9] = test: Induction of cathelicidine antimicrobial peptide mRNA expression in human HaCaT cells at 100 nM after 24 hrs by real-time PCR relative to 1-alpha,25-dihydroxyvitamin D3; format: functional; method in brief: as §2
[10] = biological target: T2, Vitamin D3 receptor (Homo sapiens) (UniProt P11473); settings: HEK293, 10 to 1000 nM
T2 sequence (whole entry): T1 sequence (P11473 whole entry)

MG-63 = test: Induction of cyp24A1 mRNA expression in human MG63 cells at 100 nM after 24 hrs by real-time PCR relative to 1-alpha,25-dihydroxyvitamin D3; format: functional; method in brief: as §2
Vitamin D3 receptor [11] = biological target: T1, Vitamin D3 receptor; test: Transactivation of human VDR expressed in HEK293 cells cotransfected with mouse VDRE, Tk-Sppx3-LUC reporter plasmid measured after 24 hrs by luciferase reporter assay; format: cell-based
Method in brief: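 HEK293 cells in DMEM with 5% FBS, calcium phosphate-transfected per well with 50 ng TK-Spp×3-LUC (mouse osteopontin VDRE), 10 ng pCMX-β-galactosidase, 15 ng pCMX-VDR and 15 ng pCMX-RXRα. Compounds were tested across a concentration range and cells harvested after 16–24 h. Luciferase was normalised to β-galactosidase. EC50 and efficacy relative to 1,25(OH)₂D₃.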

THP-1 [12] = test: Induction of cathelicidine antimicrobial peptide mRNA expression in human THP1 cells at 100 nM after 24 hrs by real-time PCR relative to 1-alpha,25-dihydroxyvitamin D3; format: functional; method in brief: as §2
SW480 [13] = test: Induction of cyp24A1 mRNA expression in human SW480 cells at 100 nM after 24 hrs by real-time PCR relative to 1-alpha,25-dihydroxyvitamin D3; format: functional; method in brief: as §2
Vitamin D3 receptor [14] = biological target: T1, Vitamin D3 receptor; test: Displacement of [3H]-1,25(OH)2D3 from GST-fused human VDR-LBD expressed in Escherichia coli BL21
Method in brief: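 hVDR-LBD (aa 140–427) as a GST fusion from E. coli BL21 sonicated lysate, 1 μg in pH 7.5 Tris/KCl/DTT/CHAPS buffer with BSA. Ligand in EtOH was preincubated 30 min at RT. [26,27-methyl-³H]-1,25(OH)₂D₃ was then added for 20 h at 4 °C. Free ligand was removed with dextran-coated charcoal and centrifugation, and bound radioactivity counted. IC50 from at least two triplicate runs.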

Vitamin D3 receptor [15] = biological target: T1, Vitamin D3 receptor; test: Activation of human VDR expressed in HEK293 cells cotransfected CMX-GAL4-N-CoR and 4-tk-LUC assessed as inhibition of N-CoR binding to VDR by mammalian two-hybrid assay; format: cell-based; method in brief: as §1
HEK293 [16] = test: Induction of cyp24A1 mRNA expression in HEK293 cells at 100 nM after 24 hrs by real-time PCR relative to 1-alpha,25-dihydroxyvitamin D3; format: functional, Homo sapiens; method in brief: as §2
HEK293 [17] = test: Induction of cyp24A1 mRNA expression in HEK293 cells at 100 nM after 24 hrs by real-time PCR; format: functional, cell-based; settings: Homo sapiens; method in brief: as §2
U-937 [18] = test: Induction of cathelicidine antimicrobial peptide mRNA in human U937 cells at 100 nM after 24 hrs by real-time PCR relative to skin cells; format: functional
Method in brief: (§3)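 THP-1 and U937 cells were grown in RPMI1640 with 10% FBS and penicillin/streptomycin at 37 °C under 5% CO₂, and plated at 1 × 10⁴ cells/well. After 24 h, cells got an ethanol control, 100 nM 1,25(OH)₂D₃ or 100 nM analogue for 24 h. RNA was extracted by a chloroform method and reverse-transcribed. CAMP was measured by SYBR Green real-time PCR, normalized to ACTIN mRNA and compared with 1,25(OH)₂D₃.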

THP-1 [19] = test: Induction of cathelicidine antimicrobial peptide mRNA expression in human THP1 cells at 100 nM after 24 hrs by real-time PCR relative to skin cells; format: functional; method in brief: as §3
[20] = biological target: T2, Vitamin D3 receptor (Homo sapiens); test: Inhibition of 1,25(OH)2D3-induced transactivation of human VDR expressed in HEK293 cells cotransfected with mouse VDRE, Tk-Sppx3-LUC reporter plasmid measured after 24 hrs by luciferase reporter assay; format: cell-based
Method in brief: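 HEK293 cells in DMEM with 5% FBS were calcium-phosphate cotransfected with TK-Spp×3-LUC reporter, pCMX-β-galactosidase, pCMX-VDR and pCMX-RXRα. Cells were then exposed to a range of test concentrations together with 10 nM 1,25(OH)₂D₃. Harvest came 16–24 h later, with luciferase normalized to β-galactosidase.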

| EC50 (Vitamin D3 receptor [1]) | EC50 (Vitamin D3 receptor [5]) | EC50 (Vitamin D3 receptor [8]) | inhibition [10] | EC50 (Vitamin D3 receptor [11]) | IC50 (Vitamin D3 receptor [14]) | EC50 (Vitamin D3 receptor [15]) | SMILES | Activity (U-937 [2]) | Activity (U-937 [3]) | Activity (SW480 [4]) | Activity (HaCaT [6]) | Activity (THP-1 [7]) | Activity (HaCaT [9]) | Activity (MG-63) | Activity (THP-1 [12]) | Activity (SW480 [13]) | Activity (HEK293 [16]) | Activity (HEK293 [17]) | fold change (FC) (U-937 [18]) | fold change (FC) (THP-1 [19]) | other results |
| --- | --- | --- | --- | --- | --- | --- | --- | --- | --- | --- | --- | --- | --- | --- | --- | --- | --- | --- | --- | --- | --- |
| 13.5 nM | 0.8 nM | 2.8 nM | Active | 1.1 nM | 12 nM | 1.8 nM | C=C1[C@H](O)CC(=C/C=C2\CCC[C@]3(C)[C@@H]([C@H](C)CC#C[C@@H](O)CC45CC6CC(CC(C6)C4)C5)CC[C@@H]23)C[C@H]1O | 50% | 65% | 35% | 10% | 10% | 15% | 50% | 55% | 10% | 30% | – | 3.5 | 3.5 | – |
| 6.5 nM | 2.3 nM | 2.4 nM | Active | 1.5 nM | 13 nM | 3.7 nM | C=C1[C@H](O)CC(=C/C=C2\CCC[C@]3(C)[C@@H]([C@H](C)CC#C[C@H](O)CC45CC6CC(CC(C6)C4)C5)CC[C@@H]23)C[C@H]1O | 50% | 75% | 40% | 10% | 10% | 20% | 50% | 74% | 10% | 45% | – | 3.5 | 3.5 | – |

Further lines, the compound ahead of its results:

| SMILES | EC50 (Vitamin D3 receptor [1]) | EC50 (Vitamin D3 receptor [5]) | EC50 (Vitamin D3 receptor [8]) | inhibition [10] | EC50 (Vitamin D3 receptor [11]) | IC50 (Vitamin D3 receptor [14]) | EC50 (Vitamin D3 receptor [15]) | Activity (U-937 [2]) | Activity (U-937 [3]) | Activity (SW480 [4]) | Activity (HaCaT [6]) | Activity (THP-1 [7]) | Activity (HaCaT [9]) | Activity (MG-63) | Activity (THP-1 [12]) | Activity (SW480 [13]) | Activity (HEK293 [16]) | Activity (HEK293 [17]) | fold change (FC) (U-937 [18]) | fold change (FC) (THP-1 [19]) | other results |
| --- | --- | --- | --- | --- | --- | --- | --- | --- | --- | --- | --- | --- | --- | --- | --- | --- | --- | --- | --- | --- | --- |
| C=C1[C@H](O)CC(=C/C=C2\CCC[C@]3(C)[C@@H]([C@H](C)CC#C[C@H](O)C45CC6CC(CC(C6)C4)C5)CC[C@@H]23)C[C@H]1O | 15 nM | 4.4 nM | 4.1 nM | Active | 6.6 nM | 12 nM | 4 nM | 1% | 30% | 30% | 22% | 1% | 15% | 5% | 20% | 32% | 15% | – | – | – | – |
| C=C1/C(=C\C=C2/CCC[C@]3(C)[C@@H]([C@H](C)CCCC(C)(C)O)CC[C@@H]23)C[C@@H](O)C[C@@H]1O | – | – | – | – | – | – | – | – | – | – | – | – | – | – | – | – | – | Active | – | – | – |
| C=C1[C@H](O)CC(=C/C=C2\CCC[C@]3(C)[C@@H]([C@H](C)CC#C[C@@H](O)C45CC6CC(CC(C6)C4)C5)CC[C@@H]23)C[C@H]1O | 1.5 nM | 0.6 nM | 0.5 nM | inactive | 0.07 nM | 0.5 nM | 0.4 nM | 85% | 125% | 65% | 30% | 70% | 60% | 50% | 105% | 50% | – | Active | – | – | – |
| C=C1[C@H](O)CC(=C/C=C2\CCC[C@]3(C)[C@@H]([C@H](C)/C=C/C[C@H](O)C45CC6CC(CC(C6)C4)C5)CC[C@@H]23)C[C@H]1O | – | – | – | – | – | – | – | – | – | – | – | – | – | – | – | – | – | – | – | – | inhibition [20]: Dose-dependent effect |
